Reference: ChEMBL document CHEMBL2010735, “Bioactive hydroanthraquinones and anthraquinone dimers from a soft coral-derived Alternaria sp. fungus” (J Nat Prod, 2012)
≈ marks a conversion by molar mass, not a printed value.

How the values were obtained:
HCT-116 = experiment: Cytotoxicity against human HCT116 cells after 6 days by MTT assay; type: functional, cell-based; conditions: HCT-116, 144 h
[1] = Cytotoxicity against human Hep3B cells after 6 days by MTT assay; type: functional, cell-based, Hep 3B2; conditions: 144 h
PC-3 = experiment: Cytotoxicity against human PC3 cells after 6 days by MTT assay; type: functional, cell-based; conditions: PC-3, 144 h
HepG2 = experiment: Cytotoxicity against human HepG2 cells after 6 days by MTT assay; type: functional, cell-based; conditions: HepG2, 144 h
[2] = Cytotoxicity against human MCF7/ADR cells after 6 days by MTT assay; type: functional, cell-based; conditions: NCI/ADR-RES, 144 h
Staphylococcus = experiment: Antibacterial activity against Staphylococcus albus after 18 hrs by MTT assay; type: functional; conditions: in the assay text read “by broth dilution assay” for “by MTT assay”
Outline: (§1)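 Conventional broth dilution assay against a panel of nine bacterial strains including E. coli and S. albus; V. parahemolyticus also used as pathogenic test organism.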

Vibrio parahaemolyticus = experiment: Antibacterial activity against Vibrio parahaemolyticus after 18 hrs by MTT assay; type: functional; conditions: in the assay text read “by broth dilution assay” for “by MTT assay”; outline: as §1
Escherichia coli = experiment: Antibacterial activity against Escherichia coli after 18 hrs by MTT assay; type: functional; conditions: in the assay text read “by broth dilution assay” for “by MTT assay”; outline: as §1
[3] = system: Porcine reproductive and respiratory syndrome virus; experiment: Antiviral activity against Porcine reproductive and respiratory syndrome virus infected in CRL11171 cells assessed as inhibition of viral replication by RT-PCR analysis; type: functional, cell-based

Row | MIC (Staphylococcus) | MIC (Escherichia coli) | IC50 [3] | Structure (SMILES) | IC50 (HCT-116) | IC50 [1] | IC50 (PC-3) | IC50 (HepG2) | IC50 [2] | MIC (Vibrio parahaemolyticus)
1 |  |  |  | COc1cc(O)c2c(c1)[C@H](O)[C@@H]1C[C@](C)(O)[C@H](O)C[C@H]1C2=O (relative stereo) | > 100 µM | > 100 µM | > 100 µM | > 100 µM | > 100 µM | 
2 | 15 µM (≈ 4.26 µg/mL) | 2.3 µM (≈ 0.654 µg/mL) |  | COc1cc(O)c2c(c1)C(=O)c1cc(C)c(O)cc1C2=O [MACROSPORIN] |  |  |  |  |  | 5 µM (≈ 1.42 µg/mL)
3 |  |  |  | COc1cc(O)c2c(c1)[C@H](O)[C@@H]1[C@@H](C2=O)[C@H](O)[C@@H](O)[C@@](C)(O)[C@@H]1O [AMPELANOL] | > 100 µM | > 100 µM | > 100 µM | > 100 µM | > 100 µM | 
4 | 12 µM (≈ 3.84 µg/mL) | 0.62 µM (≈ 0.199 µg/mL) |  | COc1cc(O)c2c(c1)C(=O)C1=C(C[C@@H](O)[C@@](C)(O)[C@@H]1O)C2=O [ALTERSOLANOL C] | 2.2 µM | 8.2 µM | 7.6 µM | 8.9 µM | 3.2 µM | 1.25 µM (≈ 0.4 µg/mL)
5 |  |  | 22 µM | COc1cc(O)c2c(c1)C(=O)c1cc(C)c(O)c(-c3c(OC)cc4c(c3O)C(=O)c3cc(O)c(C)cc3C4=O)c1C2=O [ALTERPORRIOL Q] |  |  |  |  |  | 
6 |  |  |  | COc1cccc2c1C(=O)c1c(O)c3c(c(O)c1C2=O)C[C@@](O)(C(=O)CO)C[C@@H]3O[C@H]1C[C@H](N)[C@@H](O)[C@H](C)O1 [EPIRUBICIN] | 0.82 µM | 0.96 µM | 0.46 µM | 1.65 µM | 1.65 µM | 
7 | > 20 µM | 2.5 µM (≈ 1.55 µg/mL) | 39 µM | COc1cc(O)c2c(c1)C(=O)c1cc(C)c(O)c(-c3c(OC)cc4c(c3O)C(=O)C3=C(C4=O)[C@@H](O)[C@](C)(O)[C@H](O)[C@H]3O)c1C2=O [ALTERPORRIOL C] | 24 µM | 51 µM | 27 µM | 53 µM | 98 µM | 2.5 µM (≈ 1.55 µg/mL)
8 |  |  |  | COc1cc(O)c2c(c1)[C@H](O)[C@H]1C[C@](C)(O)[C@H](O)C[C@@H]1C2=O [TETRAHYDROALTERSOLANOL B] | > 100 µM | > 100 µM | > 100 µM | > 100 µM | > 100 µM | 
9 | 0.31 µM (≈ 0.103 µg/mL) | 0.62 µM (≈ 0.205 µg/mL) |  | O=C(O)c1cn(C2CC2)c2cc(N3CCNCC3)c(F)cc2c1=O [CIPROFLOXACIN] |  |  |  |  |  | 0.16 µM (≈ 0.053 µg/mL)
10 |  |  |  | COc1cc(O)c2c(c1)[C@H](O)[C@H]1C[C@](C)(O)[C@H](OC(C)=O)C[C@@H]1C2=O | > 100 µM | > 100 µM | > 100 µM | > 100 µM | > 100 µM | 
11 |  |  |  | COc1cc(O)c2c(c1)C(=O)C1=C(C[C@@H](O)[C@@](C)(O)C1)C2=O [ALTERSOLANOL B] | > 100 µM | > 100 µM | > 100 µM | > 100 µM | > 100 µM | 
12 |  |  |  | COc1cc(O)c2c(c1)C(=O)c1cc(C)c(O)c(-c3c(OC)cc4c(c3O)C(=O)C3=C(C4=O)[C@@H](O)[C@](C)(O)[C@H](O)C3)c1C2=O [ALTERPORRIOL P] | 8.6 µM | 21 µM | 6.4 µM | 20 µM | 23 µM | 
13 |  |  | 65 µM | COc1cc(O)c2c(c1)[C@@H](O)[C@H]1C[C@](C)(O)[C@H](O)C[C@@H]1C2=O (relative stereo) [TETRAHYDROALTERSOLANOL C] | > 100 µM | > 100 µM | > 100 µM | > 100 µM | > 100 µM | 
14 |  |  |  | COc1cc(O)c2c(c1)[C@H](O)[C@@H]1[C@H](C[C@@H](O)[C@@](C)(O)[C@@H]1O)C2=O [ALTERSOLANOL L] | > 100 µM | > 100 µM | > 100 µM | > 100 µM | > 100 µM | 
15 |  |  |  | COc1cc(O)c2c(c1)[C@H](O)[C@@H]1C(=C[C@@H](O)[C@@](C)(O)[C@@H]1O)C2=O (relative stereo) | > 100 µM | > 100 µM | > 100 µM | > 100 µM | > 100 µM | 
16 |  |  |  | COc1cc(O)c2c(c1)[C@H](O)[C@H]1C[C@](C)(O)[C@@H](O)C[C@@H]1C2=O (relative stereo) [TETRAHYDROALTERSOLANOL E] | > 100 µM | > 100 µM | > 100 µM | > 100 µM | > 100 µM | 
